Reference: ChEMBL document CHEMBL1155348, “Synthesis and antiviral activity of beta-carboline derivatives bearing a substituted carbohydrazide at C-3 against poliovirus and herpes simplex virus (HSV-1)” (Eur J Med Chem, 2009)
The source made the active and inactive calls. The calls are words filed in the database; no cut-off is given here.

What was measured:
Human alphaherpesvirus 1 [1] = experiment: Antiviral activity against HSV1 infected in african green monkey Vero cells by SRB assay; format: functional, organism-based; settings: Human alphaherpesvirus 1, Vero
In short: (§1)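 Screening: Vero monolayers, infected or uninfected, were treated with a range of compound concentrations. Antiviral activity was read by sulforhodamine B (SRB) staining, and EC50 was taken as the concentration giving 50% efficacy.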

[2] = Selectivity index, ratio of CC50 for african green monkey Vero cells to EC50 in Poliovirus; format: toxicity, cell-based; settings: read-out: Ratio CC50/EC50
In short: (§2)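 SI was derived from the SRB-based CC50 in Vero cells and the SRB-based EC50 against each virus.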

[3] = Cytotoxicity against african green monkey Vero cells after 72 hrs by SRB assay; format: cell-based; settings: chlorocebus sabaeus
In short: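 Uninfected Vero cells were exposed to compound for 72 h and viability was measured by SRB assay. CC50 is the concentration giving 50% cytotoxicity.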

Enterovirus C [4] = experiment: Antiviral activity against Poliovirus infected in african green monkey Vero cells by SRB assay; format: functional, organism-based; in short: as §1
Enterovirus C [5] = experiment: Antiviral activity against Poliovirus infected in african green monkey Vero cells assessed as reduction of plaque formation at 1.65 uM treated during viral infection measured after 48 to 72 hrs by virus yield inhibition assay; format: functional; parameters: scale not given: the % may be the effect or the level left
In short: (§3)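 Compound was diluted from DMSO into serum-free DMEM and added together with virus to PBS-washed Vero monolayers for 1 h at 37 °C in 5% CO2. Unadsorbed virus was removed, and cells were washed with PBS and overlaid with DMEM plus 0.5% carboxymethylcellulose. After 48 or 72 h, cells were fixed with 10% formaldehyde, stained with 0.5% crystal violet and plaques counted.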

Enterovirus C [6] = experiment: Antiviral activity against Poliovirus infected in african green monkey Vero cells assessed as reduction of plaque formation at 6.6 uM treated during viral infection measured after 48 to 72 hrs by virus yield inhibition assay; format: functional; parameters: scale not given: the % may be the effect or the level left; in short: as §3
Enterovirus C [7] = experiment: Antiviral activity against Poliovirus infected in 1 hr compound pretreated african green monkey Vero cells assessed as reduction of plaque formation at 3.3 uM measured after 48 to 72 hrs by virus yield inhibition assay; format: functional; parameters: scale not given: the % may be the effect or the level left
In short: (§4)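 Compound was dissolved in DMSO, diluted in serum-free DMEM and added to PBS-washed Vero monolayers for 1 h at 37 °C in 5% CO2. Unbound compound was removed and cells were washed and then infected for 1 h. Unadsorbed virus was removed, and cells were washed and overlaid with DMEM plus 0.5% carboxymethylcellulose. After 48 or 72 h, cells were fixed with formaldehyde, stained with crystal violet and plaques counted.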

Enterovirus C [8] = experiment: Antiviral activity against Poliovirus infected in african green monkey Vero cells assessed as reduction of plaque formation at 1.65 uM treated 1 hr after viral infection measured after 48 to 72 hrs by virus yield inhibition assay; format: functional; parameters: scale not given: the % may be the effect or the level left
In short: (§5)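 PBS-washed Vero monolayers were infected for 1 h. Unadsorbed virus was removed, cells were washed, and compound was then added at various concentrations in DMEM with 0.5% carboxymethylcellulose. After 48 or 72 h at 37 °C, cells were fixed with 10% formaldehyde, stained with 0.5% crystal violet and plaques counted.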

Enterovirus C [9] = experiment: Antiviral activity against Poliovirus infected in african green monkey Vero cells assessed as reduction of plaque formation at 0.825 uM treated 1 hr after viral infection measured after 48 to 72 hrs by virus yield inhibition assay; format: functional; parameters: scale not given: the % may be the effect or the level left; in short: as §5
Enterovirus C [10] = experiment: Antiviral activity against Poliovirus infected in african green monkey Vero cells assessed as reduction of plaque formation at 3.3 uM treated 1 hr after viral infection measured after 48 to 72 hrs by virus yield inhibition assay; format: functional; parameters: scale not given: the % may be the effect or the level left; in short: as §5
Enterovirus C [11] = experiment: Antiviral activity against Poliovirus infected in 1 hr compound pretreated african green monkey Vero cells assessed as reduction of plaque formation at 0.825 uM measured after 48 to 72 hrs by virus yield inhibition assay; format: functional; parameters: scale not given: the % may be the effect or the level left; in short: as §4
Enterovirus C [12] = experiment: Antiviral activity against Poliovirus infected in african green monkey Vero cells assessed as reduction of plaque formation at 0.825 uM treated during viral infection measured after 48 to 72 hrs by virus yield inhibition assay; format: functional; parameters: scale not given: the % may be the effect or the level left; in short: as §3
Enterovirus C [13] = experiment: Antiviral activity against 1 hr compound pretreated Poliovirus infected in african green monkey Vero cells assessed as reduction of plaque formation at 6.6 uM after 48 to 72 hrs by virus yield inhibition assay; format: functional; parameters: scale not given: the % may be the effect or the level left
Enterovirus C [14] = experiment: Antiviral activity against Poliovirus infected in 1 hr compound pretreated african green monkey Vero cells assessed as reduction of plaque formation at 1.65 uM measured after 48 to 72 hrs by virus yield inhibition assay; format: functional; parameters: scale not given: the % may be the effect or the level left; in short: as §4
Enterovirus C [15] = experiment: Antiviral activity against Poliovirus infected in african green monkey Vero cells assessed as reduction of plaque formation at 6.6 uM treated 1 hr after viral infection measured after 48 to 72 hrs by virus yield inhibition assay; format: functional; parameters: scale not given: the % may be the effect or the level left; in short: as §5
Enterovirus C [16] = experiment: Antiviral activity against Poliovirus infected in 1 hr compound pretreated african green monkey Vero cells assessed as reduction of plaque formation at 6.6 uM measured after 48 to 72 hrs by virus yield inhibition assay; format: functional; parameters: scale not given: the % may be the effect or the level left; in short: as §4
Enterovirus C [17] = experiment: Antiviral activity against Poliovirus infected in african green monkey Vero cells assessed as reduction of plaque formation at 3.3 uM treated during viral infection measured after 48 to 72 hrs by virus yield inhibition assay; format: functional; parameters: scale not given: the % may be the effect or the level left; in short: as §3
Enterovirus C [18] = experiment: Antiviral activity against 1 hr compound pretreated Poliovirus infected in african green monkey Vero cells assessed as reduction of plaque formation at 3.3 uM after 48 to 72 hrs by virus yield inhibition assay; format: functional; parameters: scale not given: the % may be the effect or the level left
Enterovirus C [19] = experiment: Antiviral activity against 1 hr compound pretreated Poliovirus infected in african green monkey Vero cells assessed as reduction of plaque formation at 1.65 uM after 48 to 72 hrs by virus yield inhibition assay; format: functional; parameters: scale not given: the % may be the effect or the level left
Enterovirus C [20] = experiment: Antiviral activity against 1 hr compound pretreated Poliovirus infected in african green monkey Vero cells assessed as reduction of plaque formation at 0.825 uM after 48 to 72 hrs by virus yield inhibition assay; format: functional; parameters: scale not given: the % may be the effect or the level left
[21] = Selectivity index, ratio of CC50 for african green monkey Vero cells to EC50 in HSV1; in short: as §2
Human alphaherpesvirus 1 [22] = experiment: Antiviral activity against 1 hr compound pretreated HSV1 infected in african green monkey Vero cells assessed as inhibition of viral replication measured after 48 to 72 hrs; format: functional, organism-based
In short: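 HSV-1 was mixed with compound for 1 h before being added to Vero cells. The mixture infected the cells for 1 h at 37 °C in 5% CO2. The monolayer was washed with PBS and overlaid with DMEM containing carboxymethylcellulose. After 48 or 72 h at 37 °C, cells were fixed with 10% formaldehyde and stained with 0.5% crystal violet, and plaques were counted.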

Compound | EC50 (Human alphaherpesvirus 1 [1]) [µM] | CC50 at 72 h [3] [µM] | EC50 (Enterovirus C [4]) [µM] | Ratio CC50/EC50 [21] | further results
O=C(N/N=C/c1ccccc1)c1cc2c([nH]c3ccccc32)c(-c2ccccc2)n1 | > 100 | 777 | 1.95 | – | selectivity ratio [2]: 398
COc1ccc(-c2nc(C(=O)N/N=C/c3ccc([N+](=O)[O-])cc3)cc3c2[nH]c2ccccc23)cc1 | > 100 | – | > 100 | – | –
O=C(N/N=C/c1ccccc1)c1cc2c([nH]c3ccccc32)c(-c2ccc([N+](=O)[O-])cc2)n1 | > 100 | – | > 100 | – | –
CN(C)c1ccc(/C=N/NC(=O)c2cc3c([nH]c4ccccc43)c(-c3ccc(O)cc3)n2)cc1 | > 100 | 900 | 2.67 | – | Activity (Enterovirus C [5]): 0%; Activity (Enterovirus C [6]): 0%; selectivity ratio [2]: 337; Activity (Enterovirus C [7]): 0%; Activity (Enterovirus C [8]): 32%; Activity (Enterovirus C [9]): 0%; Activity (Enterovirus C [10]): 66.3%; Activity (Enterovirus C [11]): 0%; Activity (Enterovirus C [12]): 0%; Activity (Enterovirus C [13]): 0%; Activity (Enterovirus C [14]): 0%; Activity (Enterovirus C [15]): 88.3%; Activity (Enterovirus C [16]): 0%; Activity (Enterovirus C [17]): 0%; Activity (Enterovirus C [18]): 0%; Activity (Enterovirus C [19]): 0%; Activity (Enterovirus C [20]): 0%
COc1ccc(-c2nc(C(=O)N/N=C/c3ccccc3)cc3c2[nH]c2ccccc23)cc1 | > 100 | – | > 100 | – | –
COc1ccc(/C=N/NC(=O)c2cc3c([nH]c4ccccc43)c(-c3ccc([N+](=O)[O-])cc3)n2)cc1 | > 100 | – | > 100 | – | –
COc1ccc(-c2nc(C(=O)N/N=C/c3ccc(N(C)C)cc3)cc3c2[nH]c2ccccc23)cc1 | > 100 | – | > 100 | – | –
O=C(N/N=C/c1ccccc1Cl)c1cc2c([nH]c3ccccc32)c(-c2ccc(O)cc2)n1 | 41.2 | 29.8 | > 100 | 0.7 | –
CN(C)c1ccc(/C=N/NC(=O)c2cc3c([nH]c4ccccc43)c(-c3cccc([N+](=O)[O-])c3)n2)cc1 | 73.2 | 1050 | > 100 | 14.3 | –
O=C(N/N=C/c1ccc([N+](=O)[O-])cc1)c1cc2c([nH]c3ccccc32)c(-c2ccc(O)cc2)n1 | 86.5 | 200 | > 100 | 2.3 | –
CN(C)c1ccc(/C=N/NC(=O)c2cc3c([nH]c4ccccc43)c(-c3ccc([N+](=O)[O-])cc3)n2)cc1 | > 100 | – | > 100 | – | –
COc1ccc(/C=N/NC(=O)c2cc3c([nH]c4ccccc43)c(-c3ccc(O)cc3)n2)cc1 | 22.9 | 803 | > 100 | 35 | –
O=C(N/N=C/c1ccccc1)c1cc2c([nH]c3ccccc32)c(-c2ccc(O)cc2)n1 | > 100 | 1240 | 1.03 | – | selectivity ratio [2]: 1200
O=C(N/N=C/c1ccccc1Cl)c1cc2c([nH]c3ccccc32)c(-c2ccccc2)n1 | > 100 | – | > 100 | – | –
COc1ccc(/C=N/NC(=O)c2cc3c([nH]c4ccccc43)c(-c3ccc(OC)cc3)n2)cc1 | > 100 | – | > 100 | – | –
COc1ccc(/C=N/NC(=O)c2cc3c([nH]c4ccccc43)c(-c3cccc([N+](=O)[O-])c3)n2)cc1 | > 100 | – | > 100 | – | –
CN(C)c1ccc(/C=N/NC(=O)c2cc3c([nH]c4ccccc43)c(-c3ccccc3)n2)cc1 | 1.85 | 1160 | 0.87 | 629.5 | selectivity ratio [2]: 1340
COc1ccc(/C=N/NC(=O)c2cc3c([nH]c4ccccc43)c(-c3ccccc3)n2)cc1 | 0.47 | 1150 | 0.87 | 2446.8 | selectivity ratio [2]: 1320; Activity (Human alphaherpesvirus 1 [22]): inactive
O=C(N/N=C/c1ccc([N+](=O)[O-])cc1)c1cc2c([nH]c3ccccc32)c(-c2ccccc2)n1 | > 100 | – | > 100 | – | –
